TAAR1 antag – antagonists of human TAAR1 | Q96RJ0 | CHO RD-HGA16 TAAR1, Fluo-8 calcium fluorescence, antagonist | inhibition, % at 3 µM | 1.5% of 360,000 active | AID 624466;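 active = inhibition above a per-plate cutoff, the mean inhibition of test compounds on that plate plus 3 SD, cut at about 49% in these data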;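 note: 0% = DMSO plus EC80 beta-PEA response and 100% = DMSO alone without agonist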
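Material: CHO RD-HGA16 cells bearing hTAAR1; compound dosing: one-point dosing, 3 µM nominal final; schedule: dye loading 75 min at 37 °C, then 30 min room temperature; measured by: calcium fluorescence with Fluo-8; control set: vehicle and agonist controls; replication: n of 1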
CHO parental Ca – counter-screen for OX1R antagonists: effect in parental CHO cells; parental CHO-K1, ATP-induced calcium, Fluo-8 fluorescence; inhibition, % at 5.6 µM; 0.63% of 330,000 active;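 active = inhibition above that plate's mean sample inhibition plus 3 SD, cut at about 26% in these data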;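 note: 0% = ATP-challenged DMSO wells and 100% = DMSO wells without ATP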
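Assay system: parental CHO cells; Read-out basis: percent inhibition of ATP-evoked calcium rise, normalized to controls; Benchmarks: ATP and no-ATP DMSO wells; Compound dosing: single nominal dose of 5.6 µM per compound; Signal: Fluo-8 calcium dye fluorescence; Also added: ATP as calcium-mobilizing challenge; Repeats: singlicate.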
GPR7 antagonist – blocks human GPR7 receptor signaling; P48145; GPR7-expressing cells, fluorescence antagonist assay; inhibition, % at 4.4 µM; 1.1% of 290,000 active; AID 1861; in the data active = inhibition above about 16%, passing the limit was not always enough;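 note: cells stimulated with the agonist NPW; 0% = agonist with vehicle and 100% = vehicle without agonist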
Target sequence (P48145 whole entry, looked up): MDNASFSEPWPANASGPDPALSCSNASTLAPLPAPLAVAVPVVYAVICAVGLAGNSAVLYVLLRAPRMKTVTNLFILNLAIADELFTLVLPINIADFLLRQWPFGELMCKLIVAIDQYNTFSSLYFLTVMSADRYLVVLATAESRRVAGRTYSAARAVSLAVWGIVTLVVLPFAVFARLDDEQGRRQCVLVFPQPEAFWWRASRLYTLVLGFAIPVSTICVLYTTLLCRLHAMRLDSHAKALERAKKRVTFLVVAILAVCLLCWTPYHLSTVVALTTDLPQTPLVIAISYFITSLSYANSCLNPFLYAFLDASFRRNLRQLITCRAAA
OX1R antag-1 – OX1R (human) antagonism; OX1R-expressing cells, FRET antagonist read-out; inhibition, % at 6.6 µM; 1.8% of 330,000 active; AID 485270; in the data active = inhibition mostly above about 38%, no sharp cut-off; inactive = mostly below about 40%;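 note: 0% = agonist challenge alone and 100% = reference antagonist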
Target sequence (O43613 whole entry, looked up): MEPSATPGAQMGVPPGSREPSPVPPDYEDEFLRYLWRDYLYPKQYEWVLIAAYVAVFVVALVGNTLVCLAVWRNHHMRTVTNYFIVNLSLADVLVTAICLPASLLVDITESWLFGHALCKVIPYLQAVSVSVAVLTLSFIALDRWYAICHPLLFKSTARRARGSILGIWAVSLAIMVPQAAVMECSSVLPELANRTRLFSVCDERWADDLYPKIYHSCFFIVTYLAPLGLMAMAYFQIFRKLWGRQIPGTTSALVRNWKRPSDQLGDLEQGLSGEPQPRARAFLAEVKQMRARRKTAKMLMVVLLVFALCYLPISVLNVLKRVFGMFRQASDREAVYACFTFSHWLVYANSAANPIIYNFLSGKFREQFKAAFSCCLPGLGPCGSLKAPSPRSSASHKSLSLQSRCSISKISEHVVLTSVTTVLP
TAAR1 ag – human TAAR1 agonism | 0.99% of 360,000 active | activation, % at 3 µM | CHO RD-HGA16 TAAR1, Fluo-8 calcium fluorescence; vehicle wells 0%, saturating PEA agonist 100% | Q96RJ0;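 active = activation above the mean activation of all test compounds in the run plus 3 SD, cut at about 38% in these data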
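Repeats: no replicates (n 1) | Material: CHO-derived RD-HGA16 cells with stable Gα16 and human TAAR1 | Technique: Kinetic Fluo-8 calcium fluorescence | Schedule: 17-24 h seeding, 75 min 37 °C dye, 30 min RT | Evaluation: % activation from peak over basal fluorescence ratio, DMSO-to-PEA scaled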
OX1R antag-2 – human HCRTR1 antagonism; O43613; CHO/OX1R cells, Fluo-8 calcium fluorescence, orexin A; inhibition, % at 5 µM; 0.43% of 330,000 active;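 active = inhibition above its plate's threshold, mean inhibition of all tested compounds on the plate plus 3 SD, cut at about 37% in these data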;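 note: 0% = orexin A challenge wells and 100% = SB-334867-A antagonist wells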
TAAR1 ag confirm – confirmation of human TAAR1 agonists. shares compounds with TAAR1 ag. CHO RD-HGA16 TAAR1, Fluo-8 calcium fluorescence; scaled: DMSO 0%, maximal phenethylamine 100%. activation, % at 3 µM. 82% of 2,400 active. AID 651783;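 active = activation above a cutoff set at the run's mean compound activation plus 3 SD, cut at about 39% in these data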
Ga16 ag counter – nonselective agonist in parental cells, TAAR1 agonist counter-screen; shares compounds with TAAR1 ag; CHO-Ga16 parental, Fluo-8 calcium fluorescence; normalized to maximal ATP response, DMSO zero; activation, % at 3 µM; 50% of 2,400 active;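 active = activation above the run cutoff, the mean activation over all tested wells plus 3 SD, cut at about 12% in these data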;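 note: 0% = DMSO wells and 100% = maximal ATP response on the peak over basal ratio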
TAAR1 desensitize – TAAR1 response desensitization, agonist counter-screen. shares compounds with TAAR1 ag. CHO RD-HGA16 hTAAR1, Fluo-8 calcium, beta-PEA response inhibition. inhibition, % at 3 µM. 46% of 2,400 active;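 active = inhibition above the run cutoff, the mean inhibition of all test compounds plus 3 SD, cut at about 49% in these data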;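 note: beta-PEA stimulus applied at its EC80; loss of beta-PEA calcium signal after compound pretreatment read as receptor desensitization; 0% = DMSO with beta-PEA at EC80 and 100% = DMSO alone without agonist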
Ga16 antag count – counter-screen for TAAR1 agonists: nonselective Ga16 antagonists; shares compounds with TAAR1 ag; CHO-Ga16 ATP-induced calcium, Fluo-8 fluorescence; inhibition, % at 3 µM; 39% of 2,400 active; AID 651952;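 active = inhibition above the plate's mean compound inhibition plus 3 SD, computed per plate, cut at about 22% in these data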;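 note: 0% = EC80 ATP with DMSO and 100% = DMSO wells without ATP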
* hit, by the source's call; . = no result given. Most compounds without a hit are left out; they make up all but 4.6% or so of the library.

SMILES | TAAR1 antag | CHO parental Ca | GPR7 antagonist | OX1R antag-1 | TAAR1 ag | OX1R antag-2 | TAAR1 ag confirm | Ga16 ag counter | TAAR1 desensitize | Ga16 antag count
Cc1cc(C)nc(NS(=O)(=O)c2ccc(NC(=O)C3(c4ccc([N+](=O)[O-])cc4)CCCC3)cc2)n1 | 37 | 12 | 25 | 5 | 63* | 17 | 102* | 39* | 64* | 36*
Nc1cc(OC(=O)c2c(F)cccc2Cl)nn1S(=O)(=O)c1ccccc1 | -7 | 8 | 1 | 36 | 54* | -5 | 51* | 22* | 10 | 18
Cc1cc(C2=NNC(=NCCc3ccccc3)SC2)c(C)n1-c1c(C)n(C)n(-c2ccccc2)c1=O | 21 | -3 | 5 | 0 | 70* | -26 | 93* | 2 | 62* | 2
Cc1cccc(C(O)c2cnc(C)n2Cc2ccccc2)c1 (configuration not stated) | -18 | . | . | . | 2 | . | . | . | . | .
CN1CCN(C2=Cc3ccc(Cl)cc3Sc3ccc(F)cc32)CC1 | 12 | 4 | 4 | 11 | 49* | 1 | 57* | 41* | 57* | 44*
COC(=O)c1cc(C(=O)Nc2nnc(CC(C)C)s2)cc([N+](=O)[O-])c1 | -14 | -1 | -6 | 22 | 1 | -2 | . | . | . | .
Cc1ccc(N2CC(C(=O)OCC(=O)Nc3c(C)cccc3C)CC2=O)cc1 (configuration not stated) | -19 | . | . | . | 0 | . | . | . | . | .
O=C(NCC[C@@H]1CC[C@@H](NS(=O)(=O)c2ccccc2)[C@@H](CO)O1)c1cc(Cl)cc(Cl)c1 | 13 | . | . | . | 2 | . | . | . | . | .
O=S(=O)(c1ccccc1)N1CCCc2nc(-c3ccc(F)cc3)ccc21 | 37 | . | . | . | 5 | . | . | . | . | .
O=C(NC(=S)NNC(=O)c1ccccc1O)c1cccs1 | -3 | 4 | -4 | 4 | 27 | 6 | . | . | . | .
N=c1c2c(-c3ccccc3)c(-c3ccccc3)n(Cc3ccccc3)c2ncn1CCCn1ccnc1 | -19 | -31 | -3 | 13 | 61* | -11 | 49* | 15* | 10 | 13
COc1ccccc1CCNC(=O)CC1C(=O)NCCN1CCCc1ccccc1 (configuration not stated) | 17 | -24 | 3 | 25 | 74* | -33 | 71* | 2 | 43 | 11
COc1ccc(NC(=O)Nc2ccc3c(c2)C(=O)N([C@H](C)CO)C[C@H](C)[C@H](CN(C)C)OCCCC[C@@H](C)O3)cc1 | -2 | . | . | . | 4 | . | . | . | . | .
O=C(CSc1n[nH]c(-c2ccncc2)n1)Nc1ccc(Cl)c(Cl)c1 | 39 | 2 | -11 | 18 | 102* | -20 | 66* | 60* | 40 | 22*
COCc1[nH]nc2c1C(c1ccc(Br)cc1)N(c1ccc(OC)cc1)C2=O (configuration not stated) | -18 | . | . | . | 7 | . | . | . | . | .
COc1ccccc1CNC(=O)COC(=O)/C=C/c1ccc(OC(F)F)c(OC)c1 | 78* | 4 | . | 28 | 92* | -14 | 47* | 23* | 57* | 23*
c1ccc(CCCCN2C(Nc3ccccc3)=NC[C@@H]2Cc2ccccc2)cc1 | 22 | -14 | . | 35 | 37 | -8 | . | . | . | .
CCCCCOc1ccc(CSC(=N)N)cc1[N+](=O)[O-] | 28 | -10 | 20 | 30 | 59* | -27 | 104* | 59* | 69* | 29*
COc1cc(-c2cc(C(=O)NCCc3ccc(S(N)(=O)=O)cc3)c3ccccc3n2)cc(OC)c1OC | 42 | -16 | -21 | 6 | 3 | -34 | . | . | . | .
CC1(C(=O)NCc2ccco2)Cc2c(-c3ccc(C(N)=O)cc3)ccnc2O1 (configuration not stated) | -25 | . | . | . | 5 | . | . | . | . | .
Nc1nc(Nc2ccccc2)nc2ccccc12 | 91* | -25 | 2 | 21 | 103* | -26 | 95* | 7 | 100* | 10
CC(=O)c1c(C)[nH]c(C(=O)NCCc2cccc(C)c2)c1C | -5 | -11 | 6 | 9 | 52* | -17 | 26 | 7 | 13 | 19
O=C1C(Cc2ccccc2)Nc2ncnc(N3CCc4ccccc4C3)c2N1Cc1ccc(Br)cc1 (configuration not stated) | . | -17 | . | 39 | . | 11 | . | . | . | .
O=C(c1ccc(NS(=O)(=O)c2ccc(F)cc2)cc1)N1CCCCC1 | -6 | 0 | . | 14 | 4 | 2 | . | . | . | .
O=C(Nc1ccccc1Cl)Nc1ccnn1C1CCN(C(=O)C2CCOC2)CC1 (configuration not stated) | 12 | . | . | . | 1 | . | . | . | . | .
SMILES | TAAR1 antag | CHO parental Ca | GPR7 antagonist | OX1R antag-1 | TAAR1 ag | OX1R antag-2 | TAAR1 ag confirm | Ga16 ag counter | TAAR1 desensitize | Ga16 antag count
COc1ccccc1CCn1cnc(-c2ccc(Cl)cc2)c1CC(C)C | 66* | . | . | . | 53* | . | 84* | 3 | 55* | 19
Clc1ccc(-c2nc3ccncc3[nH]2)cc1 | 19 | -1 | 6 | 0 | 49* | -19 | 72* | -1 | 40 | 8
COc1ccccc1OCc1ccc(C(=O)Nc2ccccc2)cc1 | 57* | -4 | . | 8 | 63* | -12 | 46* | 27* | 60* | 37*
O=C(CCNS(=O)(=O)c1ccc(Br)cc1)NCCCSc1ccccc1 | -14 | -20 | . | 4 | 1 | -9 | . | . | . | .
CC(C)NC(=O)Nc1cccc2c1O[C@H](CN(C)C(=O)Nc1ccccc1)[C@@H](C)CN([C@H](C)CO)C2=O | 18 | -10 | . | -1 | 14 | -9 | . | . | . | .
NS(=O)(=O)c1ccc(CNC(=O)Cc2cccs2)cc1 | -5 | 1 | -8 | -6 | 3 | -4 | . | . | . | .
COCCn1nnnc1C(c1ccc(O)c(OC)c1)N1CCc2ccccc2C1 (configuration not stated) | 84* | -8 | -3 | 7 | 86* | -17 | 103* | 1 | 97* | 9
COC(=O)[C@@]12C[C@@H](CC(=O)NCC3CCCCC3)C(=O)N(Cc3ccccc3)C1=CCC(C)(C)C2 | -32 | . | . | . | -2 | . | . | . | . | .
NC(N)=N/N=C/c1ccccc1 | 89* | 3 | -8 | 9 | 63* | -3 | 91* | 5 | 94* | 7
O=C(O)C1CCCCC1C(=O)NCCCc1ccccc1 (configuration not stated) | 0 | -14 | -19 | 10 | 68* | -16 | 50* | 0 | -3 | -3
